# Reference: ChEMBL document CHEMBL3612041, “Combating highly resistant emerging pathogen Mycobacterium abscessus and Mycobacterium tuberculosis with novel salicylanilide esters and carbamates” (Eur J Med Chem, 2015)
# Columns and labels:
# [1] = Drug level in serum-free RPMI-1640 medium treated with [4-bromo-2-[[4-(trifluoromethyl)phenyl]carbamoyl]phenyl] N-(3-chloropropyl)carbamate at 0.75 mg/ml after 6 hrs by RP-HPLC analysis; format: physicochemical
# [2] = Drug level in serum-free RPMI-1640 medium treated with [4-bromo-2-[[4-(trifluoromethyl)phenyl]carbamoyl]phenyl] 5-chloropyrazine-2-carboxylate at 0.75 mg/ml after 29 hrs by ESI-MS spectra analysis; format: physicochemical
# MONO-MAC-6 = experiment: Cytostatic activity against human MONO-MAC-6 cells assessed as cell viability after 16 hrs by MTT assay; format: cell-based; settings: MONO-MAC-6, 16 h
# Outline: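 MonoMac6 cells kept in RPMI-1640 with 10% FCS, 2 mM L-glutamine and gentamycin at 37 °C, 5% CO2. Cells plated 10⁵ per well and treated after 24 h for 16 h in serum-free RPMI (1.0 v/v% DMSO), 5×10⁻² to 10² µM. MTT at 367 µg/mL final for 3.5 h, crystals dissolved in DMSO, OD540 minus OD620. Cytotoxicity % versus untreated control fitted sigmoidally for IC50. Two independent experiments, 4–8 parallels.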
# [3] = Selectivity index, ratio of IC50 for human MONO-MAC-6 cells to MIC for Mycobacterium tuberculosis H37Rv ATCC 27294; format: toxicity; settings: read-out: Selectivity Index
# [4] = Solubility of the compound in RPMI-1640/Sula media by spectrophotometric analysis; format: physicochemical
# Outline: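 Solubility measured under assay conditions in RPMI and Sula media with 1 v/v% DMSO. Undissolved compound removed on a PVDF filter. 120 µL filtrate mixed with 80 µL acetonitrile, and concentration measured spectrophotometrically.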
# [5] = test system: Mycobacterium tuberculosis; experiment: Antimycobacterial activity against Mycobacterium tuberculosis H37Rv ATCC 27294 after 28 days by serial dilution method; format: functional
# Outline: (§1)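 Serial dilution in in-house Sula semisynthetic medium, pH 6.5. Compounds added as DMSO solutions at 10 doses, final 0.05–100 µg/mL. Incubation at 37 °C, 7 days for M. abscessus and 28 days for M. tuberculosis strains. MIC taken as the lowest concentration giving visible growth inhibition, confirmed by CFU on drug-free Löwenstein-Jensen medium after further equal incubation. Repeated at least twice.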
# [6] = Selectivity index, ratio of IC50 for human MONO-MAC-6 cells to MIC for Mycobacterium abscessus ATCC 19977; format: toxicity; settings: read-out: Selectivity Index
# [7] = test system: Mycobacteroides abscessus; experiment: Antimycobacterial activity against Mycobacterium abscessus ATCC 19977 after 7 days by serial dilution method; format: functional; outline: as §1
smiles,measurement,setting,value
O=C(Nc1ccc(C(F)(F)F)cc1)c1cc(Br)ccc1O,Drug metabolism,[1],metabolite_detected
same,Drug metabolism,[2],metabolite_detected
same,IC50,MONO-MAC-6,7.6 µM
same,selectivity ratio,[3],5.4
same,solubility,[4],< 100 µM
same,Activity,[5],2 CFU
same,MIC,"[5]; Mycobacterium tuberculosis, H37Rv ATCC 27294, 672 h",1.4 µM
same,selectivity ratio,[6],0.5
same,Activity,[7],0 CFU
same,MIC,"[7]; Mycobacteroides abscessus, ATCC 19977, 168 h",13.9 µM
